The source of these data is ChEMBL document CHEMBL4265974, “Discovery of RG7834: The First-in-Class Selective and Orally Available Small Molecule Hepatitis B Virus Expression Inhibitor with Novel Mechanism of Action” (J Med Chem, 2018).

In data set [1] the test system is Mus musculus. Put plainly: AUC (0 to infinity) in BALB/C mouse plasma at 2 mg/kg, po administered as single dose by LC-MS/MS analysis. It is filed as ADME, organism-based. Details: dose 2 mg/kg, route oral, time infinity. Conditions: in vivo.
Data set [2] in a line: Oral bioavailability in cynomolgus monkey. It is filed as ADME, organism-based, Macaca fascicularis. Conditions: in vivo.
Data set [3] in a line: Dissociation constant, pKa of the compound. Type of data set: physicochemical.
Data set [4] can be described thus: Apparent permeability across apical to basolateral side in human Caco2 cells at 10 uM after 1 hr. Type of data set: ADME, cell-based. Conditions: Caco-2. In outline: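 Caco-2 monolayers; 10 µM compound in pH 7.4 HBSS added to apical side (A→B) or basolateral side (B→A), receiver holding pH 7.4 HBSS with 1% DMSO. Incubated 1 h at 37 °C, 5% CO2, 95% humidity. Drug amounts on both sides measured and permeability calculated for each direction.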

Data set [5] can be described thus: Volume of distribution at steady state in BALB/C mouse at 1 mg/kg, iv by LC-MS/MS analysis. Particulars: in vivo, read-out: Vdss. It is filed as ADME, organism-based. A digest of the protocol: (§1)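 Male BALB/C mice given single doses of 1 mg/kg iv (5% DMSO, 40% PEG400, 55% saline), or 2 or 14.5 mg/kg po (1% RC-591 in water). Blood taken at set times into sodium heparin and plasma separated at 4 °C; livers from po groups taken right after bleeding, rinsed and blotted. Plasma and liver levels measured by LC–MS/MS.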

Data set [6] can be described thus: Cmax in BALB/C mouse plasma at 1 mg/kg, iv administered as single dose by LC-MS/MS analysis. Further details: dose 1 mg/kg, route intravenous. It is filed as ADME, organism-based. In outline: as §1
A short description of data set [7]: Cmax in BALB/C mouse plasma at 2 mg/kg, po administered as single dose by LC-MS/MS analysis. Type of data set: ADME, organism-based. Further details: dose 2 mg/kg, route oral. A digest of the protocol: as §1
A short description of data set [8]: Cmax in BALB/C mouse plasma at 14.5 mg/kg, po administered as single dose by LC-MS/MS analysis. Type of data set: ADME, organism-based. Details: dose 14.5 mg/kg, route oral. In outline:
as §1

Data set [9] has as its system Mus musculus. In words: AUC (0 to infinity) in BALB/C mouse plasma at 1 mg/kg, iv administered as single dose by LC-MS/MS analysis. Conditions: in vivo. It is filed as ADME, organism-based. Further details: dose 1 mg/kg, route intravenous, time infinity.
A short description of data set [10]: Oral bioavailability in BALB/C mouse at 2 mg/kg administered as single dose by LC-MS/MS analysis. It is filed as ADME, organism-based. Conditions: in vivo. A digest of the protocol:
as §1

Data set [11] is described as follows: AUC (0 to t) in BALB/C mouse plasma at 14.5 mg/kg, po administered as single dose by LC-MS/MS analysis. Particulars: in vivo. It is filed as ADME, organism-based.
The nature of data set [12]: Cmax in BALB/C mouse liver at 14.5 mg/kg, po administered as single dose by LC-MS/MS analysis. Type of data set: ADME, organism-based. Details: dose 14.5 mg/kg, route oral. In outline:
as §1

Data set [13] in a line: AUC (0 to t) in BALB/C mouse liver at 14.5 mg/kg, po administered as single dose by LC-MS/MS analysis. It is filed as ADME, organism-based. Particulars: in vivo.
Data set [14] can be described thus: Ratio of AUC (0 to t) in BALB/C mouse liver to plasma at 14.5 mg/kg, po administered as single dose by LC-MS/MS analysis. Type of data set: ADME, organism-based. Conditions: read-out: Ratio AUC.
Data set [15] is described as follows: Lipophilicity, log D of the compound. It is filed as physicochemical. Particulars: octanol/water.

Molecules are shown by their SMILES.

Consider `COCCCOc1cc2c(cc1OC)-c1cc(=O)c(C(=O)O)cn1[C@H](C(C)C)C2`, for which the AUC amounted to 490 ng·mL·h in data set [1] and 398 ng·mL·h in [9]. For the same molecule, the bioavailability was determined as 57% in data set [2] and 62% in [10]. The molecule further registered a pKa in data set [3] of 5.79. The Papp A→B at 1 h, 10 µM in data set [4] came out at 12.8 ×10⁻⁶ cm/s. Besides, the Vd in [5] turned out to be 2.07 L/kg. Moreover, the highest concentration (Cmax) was determined as 466 ng/mL in data set [6], 322 ng/mL in [7], 2040 ng/mL in data set [8] and 11000 ng/mL in data set [12]. In addition, the AUCt in data set [11] amounted to 4366 ng·mL·h; in data set [13], 17265 ng·mL·h. Also, the Kp in data set [14] stood at 4. The logD in data set [15] came out at 1.28.
